Tests used:
Settings in all cases: stereoisomer not certain
OR2A1 (Homo sapiens) = target: T1, OR2A1 (Homo sapiens) (UniProt Q8NGT9)
T1 sequence (whole entry): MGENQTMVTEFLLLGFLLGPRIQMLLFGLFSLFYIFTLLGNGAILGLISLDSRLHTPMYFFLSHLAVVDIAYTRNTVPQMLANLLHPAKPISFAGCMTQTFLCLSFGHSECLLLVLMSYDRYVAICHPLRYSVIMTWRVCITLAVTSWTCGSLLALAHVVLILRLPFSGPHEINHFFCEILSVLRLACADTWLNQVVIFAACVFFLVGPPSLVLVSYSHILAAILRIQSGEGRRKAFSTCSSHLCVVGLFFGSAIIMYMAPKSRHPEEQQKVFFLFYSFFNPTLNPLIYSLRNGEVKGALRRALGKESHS
Method in brief: (§1)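 Each receptor–molecule pair is labelled responsive or non-responsive (inactive) according to whether the original authors judged the measured signal statistically different from baseline. The data were taken from the main text and supplementary material of published papers and checked for typos and inconsistencies. Assay methods differed by source, with transient luciferase assays in mammalian cell lines being common.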

OR2A12 (Homo sapiens) = OR2A12 (Homo sapiens) (UniProt Q8NGT7)
Chain of OR2A12 (Homo sapiens) (Q8NGT7 whole entry): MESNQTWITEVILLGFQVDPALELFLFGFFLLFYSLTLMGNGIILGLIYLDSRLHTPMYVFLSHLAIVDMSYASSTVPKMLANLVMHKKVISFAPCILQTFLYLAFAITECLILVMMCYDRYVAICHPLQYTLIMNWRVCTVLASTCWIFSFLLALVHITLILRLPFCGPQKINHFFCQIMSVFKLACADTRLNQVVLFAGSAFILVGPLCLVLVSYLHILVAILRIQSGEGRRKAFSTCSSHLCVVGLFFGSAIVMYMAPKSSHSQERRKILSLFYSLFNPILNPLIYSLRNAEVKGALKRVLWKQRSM
Method in brief: as §1

OR2A14 (Homo sapiens) = OR2A14 (Homo sapiens) (UniProt Q96R47)
Chain of OR2A14 (Homo sapiens) (Q96R47 whole entry): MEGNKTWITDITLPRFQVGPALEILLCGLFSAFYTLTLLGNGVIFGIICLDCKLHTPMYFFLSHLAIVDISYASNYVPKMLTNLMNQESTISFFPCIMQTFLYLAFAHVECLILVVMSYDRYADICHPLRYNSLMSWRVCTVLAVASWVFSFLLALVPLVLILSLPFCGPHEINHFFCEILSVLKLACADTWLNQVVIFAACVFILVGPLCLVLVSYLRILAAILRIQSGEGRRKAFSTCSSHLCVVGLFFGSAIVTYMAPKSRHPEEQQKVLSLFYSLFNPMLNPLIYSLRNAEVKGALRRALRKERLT
Method in brief: as §1

OR2A2 (Homo sapiens) = OR2A2 (Homo sapiens) (UniProt Q6IF42)
Chain of OR2A2 (Homo sapiens) (Q6IF42 whole entry): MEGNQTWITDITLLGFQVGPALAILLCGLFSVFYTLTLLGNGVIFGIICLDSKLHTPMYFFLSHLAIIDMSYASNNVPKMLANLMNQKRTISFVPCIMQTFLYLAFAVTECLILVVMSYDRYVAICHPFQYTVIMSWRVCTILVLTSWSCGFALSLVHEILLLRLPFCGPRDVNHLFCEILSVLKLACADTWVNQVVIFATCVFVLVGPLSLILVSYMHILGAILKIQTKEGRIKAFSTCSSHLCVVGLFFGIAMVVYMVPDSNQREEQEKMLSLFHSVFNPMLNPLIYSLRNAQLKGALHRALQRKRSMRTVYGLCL
Method in brief: as §1

OR2A25 (Homo sapiens) = OR2A25 (Homo sapiens) (UniProt A4D2G3)
Chain of OR2A25 (Homo sapiens) (A4D2G3 whole entry): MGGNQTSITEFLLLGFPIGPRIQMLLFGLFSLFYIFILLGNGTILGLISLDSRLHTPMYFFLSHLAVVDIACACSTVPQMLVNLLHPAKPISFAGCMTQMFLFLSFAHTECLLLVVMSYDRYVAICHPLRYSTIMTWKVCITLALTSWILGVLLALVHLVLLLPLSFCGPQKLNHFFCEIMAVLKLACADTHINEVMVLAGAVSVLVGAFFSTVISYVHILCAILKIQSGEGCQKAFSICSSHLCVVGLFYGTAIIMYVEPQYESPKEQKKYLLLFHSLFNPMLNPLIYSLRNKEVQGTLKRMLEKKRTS
Method in brief: as §1

OR2A4 (Homo sapiens) = OR2A4 (Homo sapiens) (UniProt O95047)
Chain of OR2A4 (Homo sapiens) (O95047 whole entry): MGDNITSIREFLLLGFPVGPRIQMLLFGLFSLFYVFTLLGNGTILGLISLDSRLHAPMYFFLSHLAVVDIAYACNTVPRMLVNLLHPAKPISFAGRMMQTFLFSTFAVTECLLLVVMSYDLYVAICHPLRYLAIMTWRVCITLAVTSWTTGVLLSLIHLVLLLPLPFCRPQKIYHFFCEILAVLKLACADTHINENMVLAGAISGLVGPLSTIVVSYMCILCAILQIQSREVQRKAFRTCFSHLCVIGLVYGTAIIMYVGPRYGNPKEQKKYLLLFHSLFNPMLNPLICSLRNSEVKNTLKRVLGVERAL
Method in brief: as §1

OR2A5 (Homo sapiens) = OR2A5 (Homo sapiens) (UniProt Q96R48)
Chain of OR2A5 (Homo sapiens) (Q96R48 whole entry): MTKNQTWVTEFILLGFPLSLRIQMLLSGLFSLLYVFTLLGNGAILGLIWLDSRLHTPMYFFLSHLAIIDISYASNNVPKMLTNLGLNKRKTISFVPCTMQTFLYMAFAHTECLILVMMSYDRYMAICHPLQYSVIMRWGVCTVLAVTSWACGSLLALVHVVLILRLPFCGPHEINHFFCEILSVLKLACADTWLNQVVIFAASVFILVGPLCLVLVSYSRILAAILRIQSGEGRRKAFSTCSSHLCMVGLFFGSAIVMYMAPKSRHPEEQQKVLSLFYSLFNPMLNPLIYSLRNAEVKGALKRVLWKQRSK
Method in brief: as §1

OR2A7 (Homo sapiens) = target: T2, OR2A7 (Homo sapiens) (UniProt Q96R45)
T2 sequence (whole entry): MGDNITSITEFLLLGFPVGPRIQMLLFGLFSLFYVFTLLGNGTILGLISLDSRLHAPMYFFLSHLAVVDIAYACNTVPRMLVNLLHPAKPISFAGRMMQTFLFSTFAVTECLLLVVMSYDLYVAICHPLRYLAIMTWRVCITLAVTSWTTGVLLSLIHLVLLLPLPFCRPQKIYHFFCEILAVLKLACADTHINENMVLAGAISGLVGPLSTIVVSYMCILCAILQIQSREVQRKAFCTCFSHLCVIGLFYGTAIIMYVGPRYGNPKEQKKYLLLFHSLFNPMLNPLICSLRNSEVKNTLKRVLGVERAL
Method in brief: as §1

OR2AE1 (Homo sapiens) = OR2AE1 (Homo sapiens) (UniProt Q8NHA4)
Chain of OR2AE1 (Homo sapiens) (Q8NHA4 whole entry): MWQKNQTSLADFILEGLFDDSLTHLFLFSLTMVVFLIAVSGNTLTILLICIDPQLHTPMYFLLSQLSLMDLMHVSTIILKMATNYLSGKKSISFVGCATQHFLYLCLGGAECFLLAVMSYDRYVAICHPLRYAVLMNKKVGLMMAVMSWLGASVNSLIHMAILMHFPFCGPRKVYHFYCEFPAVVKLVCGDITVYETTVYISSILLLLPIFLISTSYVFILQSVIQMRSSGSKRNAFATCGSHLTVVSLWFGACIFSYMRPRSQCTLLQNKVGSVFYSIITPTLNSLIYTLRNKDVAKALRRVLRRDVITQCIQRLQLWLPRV
Method in brief: as §1

OR2AG1 (Homo sapiens) = OR2AG1 (Homo sapiens) (UniProt Q9H205)
Chain of OR2AG1 (Homo sapiens) (Q9H205 whole entry): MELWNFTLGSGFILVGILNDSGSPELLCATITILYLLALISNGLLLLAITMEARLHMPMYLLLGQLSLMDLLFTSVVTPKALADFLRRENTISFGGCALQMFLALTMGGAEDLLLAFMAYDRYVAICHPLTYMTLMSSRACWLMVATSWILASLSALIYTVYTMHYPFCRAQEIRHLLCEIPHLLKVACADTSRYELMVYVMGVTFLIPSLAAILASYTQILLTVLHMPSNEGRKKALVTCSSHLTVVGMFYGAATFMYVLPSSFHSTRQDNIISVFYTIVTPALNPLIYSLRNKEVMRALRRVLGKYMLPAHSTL
Method in brief: as §1

OR2AG2 (Homo sapiens) = OR2AG2 (Homo sapiens) (UniProt A6NM03)
Chain of OR2AG2 (Homo sapiens) (A6NM03 whole entry): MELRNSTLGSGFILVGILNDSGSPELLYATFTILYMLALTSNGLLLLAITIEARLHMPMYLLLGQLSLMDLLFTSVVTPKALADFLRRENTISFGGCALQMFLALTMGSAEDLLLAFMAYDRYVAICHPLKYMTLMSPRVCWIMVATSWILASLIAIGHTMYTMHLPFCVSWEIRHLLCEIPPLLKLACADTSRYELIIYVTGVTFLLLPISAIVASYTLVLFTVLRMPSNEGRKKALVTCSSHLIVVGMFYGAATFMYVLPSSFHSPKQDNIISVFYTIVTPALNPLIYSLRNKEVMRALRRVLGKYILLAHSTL
Method in brief: as §1

OR2AJ1 (Homo sapiens) = OR2AJ1 (Homo sapiens) (UniProt Q8NGZ0)
Chain of OR2AJ1 (Homo sapiens) (Q8NGZ0 whole entry): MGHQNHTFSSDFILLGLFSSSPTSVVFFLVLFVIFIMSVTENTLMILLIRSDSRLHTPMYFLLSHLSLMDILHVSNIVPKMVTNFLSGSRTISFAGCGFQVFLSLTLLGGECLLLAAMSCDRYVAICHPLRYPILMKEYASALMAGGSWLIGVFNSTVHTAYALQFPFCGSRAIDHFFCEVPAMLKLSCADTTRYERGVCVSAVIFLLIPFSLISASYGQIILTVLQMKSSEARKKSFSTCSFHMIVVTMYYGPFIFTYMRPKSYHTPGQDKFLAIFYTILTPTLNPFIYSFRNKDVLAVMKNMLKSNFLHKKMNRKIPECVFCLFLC
Method in brief: as §1

OR2AK2 (Homo sapiens) = OR2AK2 (Homo sapiens) (UniProt Q8NG84)
Chain of OR2AK2 (Homo sapiens) (Q8NG84 whole entry): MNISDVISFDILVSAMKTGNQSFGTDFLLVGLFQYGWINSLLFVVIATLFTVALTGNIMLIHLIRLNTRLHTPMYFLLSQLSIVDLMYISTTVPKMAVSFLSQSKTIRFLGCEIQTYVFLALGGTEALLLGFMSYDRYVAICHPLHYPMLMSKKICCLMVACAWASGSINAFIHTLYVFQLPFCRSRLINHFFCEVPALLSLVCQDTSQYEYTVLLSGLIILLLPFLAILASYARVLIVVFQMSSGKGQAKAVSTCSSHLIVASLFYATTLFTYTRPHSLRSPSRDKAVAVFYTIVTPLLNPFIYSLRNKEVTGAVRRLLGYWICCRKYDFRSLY
Method in brief: as §1

OR2AP1 (Homo sapiens) = OR2AP1 (Homo sapiens) (UniProt Q8NGE2)
Chain of OR2AP1 (Homo sapiens) (Q8NGE2 whole entry): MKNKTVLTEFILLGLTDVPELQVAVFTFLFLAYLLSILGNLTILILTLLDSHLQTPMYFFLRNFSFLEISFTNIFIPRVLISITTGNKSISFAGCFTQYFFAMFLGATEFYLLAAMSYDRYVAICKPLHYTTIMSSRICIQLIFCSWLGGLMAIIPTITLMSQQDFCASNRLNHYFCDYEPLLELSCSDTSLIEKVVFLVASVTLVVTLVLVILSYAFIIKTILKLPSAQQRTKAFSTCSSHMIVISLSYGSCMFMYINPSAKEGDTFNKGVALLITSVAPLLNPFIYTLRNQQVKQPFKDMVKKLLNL
Method in brief: as §1

OR2AT4 (Homo sapiens) = OR2AT4 (Homo sapiens) (UniProt A6NND4)
Chain of OR2AT4 (Homo sapiens) (A6NND4 whole entry): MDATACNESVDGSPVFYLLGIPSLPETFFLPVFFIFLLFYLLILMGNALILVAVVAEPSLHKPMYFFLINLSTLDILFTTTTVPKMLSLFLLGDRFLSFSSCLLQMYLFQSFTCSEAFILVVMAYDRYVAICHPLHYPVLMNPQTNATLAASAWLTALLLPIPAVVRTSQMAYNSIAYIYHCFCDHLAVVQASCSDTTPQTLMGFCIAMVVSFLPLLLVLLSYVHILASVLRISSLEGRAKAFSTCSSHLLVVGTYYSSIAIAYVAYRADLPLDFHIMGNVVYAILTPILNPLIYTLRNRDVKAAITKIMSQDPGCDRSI
Method in brief: as §1

OR2A1 S168C = test system: OR2A1 S168C
Chain of OR2A1 S168C (as listed by the source, stated change not applied): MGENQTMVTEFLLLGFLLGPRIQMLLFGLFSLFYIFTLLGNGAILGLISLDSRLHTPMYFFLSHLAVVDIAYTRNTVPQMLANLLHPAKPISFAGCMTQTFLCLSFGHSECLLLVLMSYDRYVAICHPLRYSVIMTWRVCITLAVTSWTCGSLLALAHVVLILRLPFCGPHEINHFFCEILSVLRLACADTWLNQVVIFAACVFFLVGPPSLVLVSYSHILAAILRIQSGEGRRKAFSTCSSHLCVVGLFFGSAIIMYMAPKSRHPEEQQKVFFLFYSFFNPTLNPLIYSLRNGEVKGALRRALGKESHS
Method in brief: as §1

OR2A1 T73A R74C S168C = test system: OR2A1 T73A R74C S168C
Method in brief: as §1

OR2A2 = test system: OR2A2
Chain of OR2A2 (as listed by the source): as the sequence (Q6IF42 whole entry) above, with F280L counted along it
Method in brief: as §1

OR2A5 I126V A202S A255T = test system: OR2A5 I126V A202S A255T
Method in brief: as §1

OR2A7 = test system: OR2A7
Chain of OR2A7 (as listed by the source): as the sequence (O95047 whole entry) above, with R238C, V250F counted along it
Method in brief: as §1

Measured: odorant receptor agonist call

Cc1c([N+](=O)[O-])c(C)c([N+](=O)[O-])c(C(C)(C)C)c1[N+](=O)[O-]
not listed: OR2A1 S168C | OR2A1 T73A R74C S168C | OR2A2 | OR2A5 I126V A202S A255T | OR2A7
inactive: all other assays above

COc1ccc(C=O)cc1
inactive: OR2A1 (Homo sapiens) | OR2A7 (Homo sapiens)

Cc1cccc(C)c1
inactive: OR2A1 (Homo sapiens) | OR2A7 (Homo sapiens)

C=CCOC(=O)Cc1ccccc1
not listed: OR2AJ1 (Homo sapiens)
inactive: all other assays above
